GRIN3A LBD mod: modulators (binders) of human NR3A ligand-binding domain | NR3A LBD differential scanning fluorimetry, Tm shift; 0% = protein alone, 100% = glycine-bound protein | Tm shift relative to glycine control, % at 25 µM | hit rate 2.5% among 340,000;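 active = melting temperature shift of at least 10% of the positive control shift, at one fixed dose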
T cruzi repl: blocks replication of Trypanosoma cruzi; T. cruzi beta-gal in NIH3T3, luminescence, 90 h; inhibition, % (test concentration not listed); hit rate 1.4% among 300,000; AID 1885;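 active = mean inhibition across valid replicates above about 55%, limit read from the data; inconclusive = mean below that limit but half or more replicates reach it; inactive = mean below it, under half of replicates reach it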;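 note: signal also drops with host cell toxicity which is not excluded here; 0% = plate median of DMSO wells and 100% = zero luminescence signal; higher percent means less beta-gal luminescence so fewer parasites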
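assay system = mouse NIH/3T3 fibroblasts infected with β-gal-expressing T. cruzi Tulahuen C4 | input = 5,000 NIH/3T3 host cells per well | buffer or medium = DMEM plus 2% FBS | timing = 3 h host attachment, then at least 90 h co-culture | measured by = GalScreen luminescence, 60 min | evaluation = luminescence reflecting intracellular parasite burden, expressed as percent inhibition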
CHOP inh: inhibitors of CHOP induction in ER stress response | AID 2732 | hit rate 3.8% among 220,000 | CHO-K1 CHOP-promoter luciferase, tunicamycin-induced, 15-18 h | inhibition, % at 10 µM;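 active = compounds that reduced the stress-induced luciferase reporter signal by more than about 70% of percent inhibition, limit read from the data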;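 note: 0% = tunicamycin plus vehicle and 100% = wells without tunicamycin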
Beta apoptosis: blocks beta cell apoptosis. protection from apoptosis, % (concentration not given with the values). INS-1E cytokine-induced death, ATP luminescence, 48 h; percent of positive-control rescue, neutral wells zero. hit rate 0.8% among 300,000;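 active = Every replicate reaches about 75%, or at least half do and their mean reaches it too, limit read from the data; inconclusive = At least half of replicates reach the limit but their mean does not; inactive = Under half of replicates reach the limit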;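 note: 0% = cytokine-treated negative control wells and 100% = positive control rescue; higher means more ATP so stronger rescue from cytokine killing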
CSC inhib: cancer stem cell inhibition; cancer stem cell-like cells viability, luminescence; AID 2717; hit rate 1.1% among 300,000; inhibition, % at 7.5 µM; in the data active = inhibition above about 75%; inconclusive = no clear call, values can overlap the other calls; tested in HMLE shEcad cells
PREPL inh: inhibits the human prolyl oligopeptidase-like enzyme | recombinant PREPL, fluorescence polarization activity-based probe | inhibition, % at 5.96 µM | hit rate 0.68% among 320,000; in the data active = inhibition above about 43%;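 note: 0% = enzyme with DMSO and 100% = wells lacking enzyme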
Target sequence (Q4J6C6 whole entry, looked up): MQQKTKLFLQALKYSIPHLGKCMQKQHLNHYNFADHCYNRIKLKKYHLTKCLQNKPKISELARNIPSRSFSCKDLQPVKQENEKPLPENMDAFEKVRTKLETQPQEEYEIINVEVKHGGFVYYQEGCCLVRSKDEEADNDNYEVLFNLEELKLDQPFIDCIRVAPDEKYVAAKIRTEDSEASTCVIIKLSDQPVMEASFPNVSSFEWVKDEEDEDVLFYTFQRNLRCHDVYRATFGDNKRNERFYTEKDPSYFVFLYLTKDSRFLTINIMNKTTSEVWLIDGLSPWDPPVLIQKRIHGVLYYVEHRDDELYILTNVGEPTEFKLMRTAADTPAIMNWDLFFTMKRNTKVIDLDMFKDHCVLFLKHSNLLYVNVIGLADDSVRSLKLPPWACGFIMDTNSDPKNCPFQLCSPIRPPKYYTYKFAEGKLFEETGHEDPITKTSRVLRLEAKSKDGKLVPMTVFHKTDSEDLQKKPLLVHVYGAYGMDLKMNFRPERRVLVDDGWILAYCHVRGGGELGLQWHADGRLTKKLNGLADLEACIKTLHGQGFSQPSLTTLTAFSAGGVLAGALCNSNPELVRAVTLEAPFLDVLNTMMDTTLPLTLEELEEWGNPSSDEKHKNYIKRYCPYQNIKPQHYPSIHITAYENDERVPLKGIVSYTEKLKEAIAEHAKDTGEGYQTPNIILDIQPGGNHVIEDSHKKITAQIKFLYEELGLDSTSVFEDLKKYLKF
Numbers without * were called inactive; ? = inconclusive; nt = no result given. Hits are enriched below; roughly 6.7% of the tested compounds scored in any of these assays.

SMILES | GRIN3A LBD mod | T cruzi repl | CHOP inh | Beta apoptosis | CSC inhib | PREPL inh
Cc1nc2ccc([N+](=O)[O-])cc2nc1C | 0 | 11 | -4 | -6 | -7 | -3
Cc1ccc(C(=O)N/C(=C\c2ccccc2)C(=O)NCCCn2ccnc2)cc1 | 0 | -14 | -9 | nt | -16 | 0
CCOC(=O)C1(Cc2cccc(Cl)c2)CCCN(C(=O)C(C)(C)C)C1 (centres undefined) | 0 | -16 | nt | 0 | -8 | 6
CSCCC(NC(=O)c1ccccc1Br)C(=O)Nc1ccc(C)cc1 (centres undefined) | 0 | 10 | 21 | -12 | -3 | 9
Fc1cccc2sc(Nc3nc4ccccc4s3)nc12 | 28* | -5 | 85* | nt | -4 | 10
O=C(Nc1cc(Cl)cc(Cl)c1)c1ccc(Cn2c(=O)[nH]c3ccsc3c2=O)cc1 | -2 | -9 | 94* | 50 | ? | -22
COc1ccc(OC)c(NC(=O)CSc2nc3nc(C)cc(C)n3n2)c1 | 0 | nt | nt | -3 | -16 | 3
O=C(CS(=O)(=O)c1c[nH]c2ccccc12)Nc1ccc(F)cc1 | 13* | 5 | nt | 14 | -4 | -18
COC(=O)c1ccc(CSc2ccc3nnc(-c4cccc(F)c4)n3n2)o1 | 1 | 7 | 53 | -4 | -5 | -15
Oc1[nH]c2ccc(Br)cc2c1N=NC(=S)NCC1CCCO1 (centres undefined) | -5 | 60* | 94* | 17 | 42 | 17
COc1ccc(N/C=C/C(=O)c2cc(OC)c(OC)c(OC)c2)cc1 | 30* | -53 | nt | 31 | 68 | 5
O=C(NCc1cccnc1)/C(=C/c1ccc(-c2ccc(Cl)cc2)o1)S(=O)(=O)c1ccccc1 | -11 | 49 | 104* | 104* | 110* | -1
Cc1[nH]c2ccccc2c1/C=N/NC(=O)c1cccc(S(=O)(=O)Nc2cccc(C(F)(F)F)c2)c1 | 28* | -8 | -3 | -6 | 25 | 15
Cc1nn(-c2ccccc2)c(C)c1/C=N/n1c(-c2ccc(C(C)(C)C)cc2)n[nH]c1=S | -6 | 11 | 84* | 2 | 80* | 1
Cc1cn2c(N)c(/C=C3\C=Nc4ccccc43)c(=O)nc2s1 | 16* | 2 | -13 | 0 | -5 | -4
O=C(Nc1ccc([N+](=O)[O-])cc1Br)c1cc2ccccc2nc1Cl | -3 | -5 | -2 | 3 | -7 | -1
COc1ccc(C2CC(c3cccs3)=NN2C(=O)CSc2nc(=O)n3ccc(C)cc3n2)cc1 (centres undefined) | 2 | 37 | nt | 9 | -13 | 20
Cc1cc(-c2cccs2)c2c(N)c(C(=O)c3ccc4c(c3)OCO4)sc2n1 | 21* | 3 | 31 | -10 | -8 | 9
O=C(COc1ccc(Cl)cc1Cl)N/N=C/c1cccnc1 | 0 | -1 | nt | -2 | -7 | -13
O=C(CSCc1ccc(Cl)cc1)N/N=C/c1c(Cl)cccc1Cl | -9 | -6 | 92* | 0 | 17 | -49
COc1ccc2nc(SC(C)C(=O)NCC(=O)Nc3ccc(F)c(F)c3F)[nH]c2c1 (centres undefined) | 1 | nt | nt | nt | nt | nt
O=c1c2cc(-c3ccccc3)sc2ncn1-n1cccc1 | 2 | -10 | -14 | -1 | -2 | -5
CCOc1ccc(C=NNc2ccc(S(=O)(=O)Nc3ccccc3C(=O)O)cc2[N+](=O)[O-])cc1OC | 15* | nt | nt | nt | nt | 28
O=C1CC(N(Cc2cccs2)C(=O)Nc2ccccc2)C(=O)N1c1ccc(Cl)cc1 (centres undefined) | 14* | -8 | 33 | -3 | 0 | 11
CCOc1ccc(NS(=O)(=O)c2ccc(C(=O)N(C)CC(=O)Nc3cccc(OC)c3)cc2)cc1 | -5 | nt | nt | nt | nt | nt
SMILES | GRIN3A LBD mod | T cruzi repl | CHOP inh | Beta apoptosis | CSC inhib | PREPL inh
COc1ccc(C(=O)NCCc2c[nH]c3ccccc23)cc1OC | 7 | -9 | nt | -6 | -7 | 5
O=C(COC(=O)/C=C/c1cccc(Cl)c1)NCCC1=CCCCC1 | 17* | -8 | 42 | -5 | nt | -3
CCN(Cc1ccccc1)S(=O)(=O)c1ccc(S(=O)(=O)N(Cc2cccc(OC)c2)CC2CCCO2)cc1 (centres undefined) | 2 | 49 | 8 | 7 | 6 | 3
COc1cccc(NC(=O)c2ccc3c(c2)OCCO3)c1 | 12* | -8 | nt | nt | nt | nt
COc1cc(-c2nc(-c3ccccc3)c(-c3cc([N+](=O)[O-])ccc3C)[nH]2)cc(OC)c1OC | -1 | 58* | 40 | 3 | 38 | 11
Oc1ccc(Cl)cc1N=Cc1sc2ccccc2c1Cl | 0 | -52 | 35 | nt | -12 | 7
CCn1c(=O)[nH]c2cc(C(=O)Nc3cc(C)cc(C)c3)ccc2c1=O | -5 | -19 | 89* | -1 | 9 | -2
CCc1nnc(NC(=O)CSc2nnc3nc(C)cc(C)n23)s1 | 2 | -5 | nt | 5 | nt | -9
CNS(=O)(=O)c1ccc(NC(=O)Nc2cccc(F)c2)cc1 | -4 | 10 | 21 | 1 | 6 | 10
Cc1cc(C)c2c(=O)n(CC(=O)NC3CCCC3)sc2n1 | 5 | ? | 6 | -5 | -7 | 0
COc1nc2c(c(-c3cc(Br)cs3)c1C#N)Cc1ccccc1-2 | 0 | 4 | 23 | nt | 7 | 0
C=CCn1c(=O)/c(=C/c2ccsc2)s/c1=C(\C#N)C(=O)NCCN1CCOCC1 | -2 | nt | nt | nt | nt | nt
CCOC(=O)CSc1nc(C)cc(C)c1C#N | -1 | -11 | -1 | 3 | -16 | 7
Cc1nn(S(=O)(=O)c2ccc([N+](=O)[O-])cc2)c(C)c1Sc1ccccc1 | -5 | 64* | nt | 3 | 4 | 9
O=C(COC(=O)Cc1ccc(Cl)cc1)NCc1cccs1 | 4 | nt | nt | -1 | -13 | 4
COc1ccc(C)cc1N(C(=O)c1ccco1)C(C(=O)NC1CCCC1)c1cc(OC)c(OC)c(OC)c1 (centres undefined) | -1 | -11 | nt | 2 | nt | 8
O=c1cc(-c2ccccc2)[nH]n1-c1ccc([N+](=O)[O-])cc1 | 10 | 10 | -2 | 40 | 138* | 14
CCOC(=O)c1c(NC(=O)C2C3C=CC(C3)C2C(=O)O)sc2c1CCC(CC)C2 (centres undefined) | -2 | -9 | 72* | nt | -28 | -1
Cn1cccc1CNCC(O)c1ccccc1 (centres undefined) | 0 | -6 | nt | nt | -13 | 1
Fc1ccc(NC(=S)N/N=C/c2cccc(Br)c2)c(F)c1 | 32* | 21 | 95* | 3 | 8 | 1
C(=C\c1ccccc1)/CN1CCN(C(c2ccccc2)c2ccccc2)CC1 | 2 | -2 | 23 | nt | nt | 6
COc1cccc(/C=N/Nc2ncnc(Cl)c2N)c1O | 7 | -4 | 37 | 127* | 157* | 8
